Measured values reported in ChEMBL document CHEMBL1143386, “Prodrugs of perzinfotel with improved oral bioavailability” (J Med Chem, 2009).

Columns and labels:
[1] = Chemical stability in simulated intestinal bile fluid after 8 hrs; format: physicochemical; conditions: read-out: Stability
Method in brief: (§1)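 Compound taken up in 9:1 simulated intestinal bile fluid:acetonitrile at a final 0.01 mg/mL, held in a 37 °C autosampler. HPLC injections every 4 h over 24 h. Percent remaining taken from peak area at 304 nm, corrected by internal standard. Products identified by LC/MS (-ESI).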

[2] = Chemical stability at pH 4.5 after 4 hrs; format: physicochemical; conditions: buffer, read-out: Stability
Method in brief: (§2)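 Compound at 0.01 mg/mL final in a 9:1 mix of aqueous buffer (pH 1.0, 4.5, 6.6 or 7.4) or simulated gastric fluid with acetonitrile, held at 37 °C in the autosampler. Injected every 4 h over 24 h onto C8 HPLC. Percent remaining from peak area at 304 nm, corrected by internal standard; products confirmed by LC/MS (-ESI).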

[3] = Chemical stability in simulated gastric fluid after 20 hrs; format: physicochemical; conditions: read-out: Stability; method in brief: as §2
[4] = Chemical stability in simulated gastric fluid after 8 hrs; format: physicochemical; conditions: read-out: Stability; method in brief: as §2
[5] = Chemical stability at pH 1 after 12 hrs; format: physicochemical; conditions: buffer, read-out: Stability; method in brief: as §2
Plasma [6] = assay: Stability in rat plasma assessed as conversion of benzoic acid [2-(8,9-dioxo-2,6-diaza-bicyclo[5.2.0]non-1(7)-en-2-yl)-ethyl]-hydroxy-phosphinoyloxymethyl ester to perzinfotel after 3 hrs by Lc/MS analysis; format: ADME, cell-free
Method in brief: (§3)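 Dissolved at 0.05 mg/mL in rat plasma and incubated at 37 °C for 0–24 h. Samples quenched with acetonitrile and centrifuged; supernatant diluted and run on HPLC. Parent and conversion products quantified by peak area at 304 nm, corrected by internal standard, and confirmed by LC/MS. Kinetics fitted to a two-step first-order model.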

Glutamate NMDA receptor = assay: Displacement of [3H]CGP-39653 from rat brain NMDA receptor
Method in brief: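 Competitive displacement of [3H]CGP-39653 at the NMDA recognition site, using rat whole-brain membranes.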

[7] = Chemical stability at pH 7.4 after 4 hrs; format: physicochemical; conditions: buffer, read-out: Stability; method in brief: as §2
[8] = Chemical stability in simulated intestinal bile fluid after 12 hrs; format: physicochemical; conditions: read-out: Stability
Method in brief: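 Compound at 0.01 mg/mL final in a 9:1 mix of simulated intestinal bile fluid and acetonitrile at 37 °C. Fed-state medium pH 5.5 with 10 mM sodium taurocholate; fasted-state medium pH 6.0 with 1 mM. Sampled every 4 h to 24 h by HPLC. Percent remaining from 304 nm peak area, corrected by internal standard.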

[9] = Chemical stability at pH 6.6 after 8 hrs; format: physicochemical; conditions: buffer, read-out: Stability; method in brief: as §2
Plasma [10] = assay: Biodistribution in Sprague-Dawley rat plasma assessed as formation of perzinfotel at 10 mg/kg, po after 0.167 hrs; format: ADME, organism-based; parameters: dose 10 mg/kg, route oral; conditions: in vivo
Method in brief: (§4)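 Male Sprague-Dawley rats given [14C]-labelled compound by oral gavage (parent at 30 mg/kg, prodrug at 10 mg/kg). Blood, plasma and brain taken at 0.167, 0.5, 1, 4, 8 and 24 h (n = 3 rats/time point). Total radioactivity measured in each matrix. Metabolite profiles from HPLC with in-line radioactivity detection.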

[11] = Chemical stability at pH 6.6 after 12 hrs; format: physicochemical; conditions: buffer, read-out: Stability; method in brief: as §2
[12] = Chemical stability in simulated intestinal bile fluid after 20 hrs; format: physicochemical; conditions: read-out: Stability; method in brief: as §1
[13] = Chemical stability at pH 7.4 after 20 hrs; format: physicochemical; conditions: buffer, read-out: Stability; method in brief: as §2
[14] = Chemical stability at pH 4.5 after 16 hrs; format: physicochemical; conditions: buffer, read-out: Stability; method in brief: as §2
[15] = Half life in simulated intestinal fluid assessed as loss of 3-{2[8,9-Dioxo-2,6-diazabicyclo[5.2.0-[non-1(7)-en-2-yl}-3-oxido-7-oxo-7-phenyl-2,4,6-trioxa-3-phosphahept-1-yl Benzoate; format: physicochemical
Method in brief: (§5)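 Compound at a final 0.01 mg/mL in 9:1 pH 8.5 buffer or simulated intestinal fluid:acetonitrile, 37 °C. HPLC injections every 4 h over 24 h, with peak area at 304 nm corrected by internal standard and identities confirmed by LC/MS. Conversion kinetics fitted to a two-step first-order model to give rate constants, half-lives and Tmax of the hemiester.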

[16] = Chemical stability at pH 1 after 24 hrs; format: physicochemical; conditions: buffer, read-out: Stability; method in brief: as §2
[17] = Chemical stability in simulated gastric fluid after 4 hrs; format: physicochemical; conditions: read-out: Stability; method in brief: as §2
[18] = Chemical stability in simulated intestinal bile fluid after 16 hrs; format: physicochemical; conditions: read-out: Stability; method in brief: as §1
[19] = Chemical stability at pH 6.6 after 4 hrs; format: physicochemical; conditions: buffer, read-out: Stability; method in brief: as §2
Brain [20] = assay: Biodistribution in Sprague-Dawley rat brain assessed as formation of perzinfotel at 10 mg/kg, po after 0.5 hrs; format: ADME, organism-based; parameters: dose 10 mg/kg, route oral; conditions: in vivo; method in brief: as §4
[21] = Chemical stability at pH 1 after 20 hrs; format: physicochemical; conditions: buffer, read-out: Stability; method in brief: as §2
Blood [22] = assay: Biodistribution in Sprague-Dawley rat blood assessed as formation of perzinfotel at 10 mg/kg, po after 0.5 hrs; format: ADME, organism-based; parameters: dose 10 mg/kg, route oral; conditions: in vivo; method in brief: as §4
Blood [23] = assay: Biodistribution in Sprague-Dawley rat blood assessed as formation of perzinfotel at 10 mg/kg, po after 0.167 hrs; format: ADME, organism-based; parameters: dose 10 mg/kg, route oral; conditions: in vivo; method in brief: as §4
[24] = Chemical stability at pH 1 after 16 hrs; format: physicochemical; conditions: buffer, read-out: Stability; method in brief: as §2
[25] = Chemical stability in simulated gastric fluid after 16 hrs; format: physicochemical; conditions: read-out: Stability; method in brief: as §2
[26] = Chemical stability in simulated gastric fluid after 24 hrs; format: physicochemical; conditions: read-out: Stability; method in brief: as §2
[27] = Chemical stability at pH 4.5 after 24 hrs; format: physicochemical; conditions: buffer, read-out: Stability; method in brief: as §2
[28] = Chemical stability at pH 6.6 after 20 hrs; format: physicochemical; conditions: buffer, read-out: Stability; method in brief: as §2
Rattus norvegicus = organism: Rattus norvegicus; assay: Antinociceptive activity in Sprague-Dawley rat assessed as reversal of PGE2-induced thermal hypersensitivity after 5 hrs; format: functional
Method in brief: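 Male Sprague-Dawley rats (200-250 g) fasted ~16 h and dosed orally in 2% Tween-80/0.5% methylcellulose (1 mL/kg) 0.5-48 h before intradermal PGE2 (0.1 mg in 50 µL). Tail-withdrawal latency was read 30 min later in water at 34-58 °C, with a 20 s cutoff. T10 from each rat's temperature-effect curve; within-subjects repeated-measures ANOVA, p < 0.05.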

[29] = Chemical stability in simulated gastric fluid after 12 hrs; format: physicochemical; conditions: read-out: Stability; method in brief: as §2
[30] = Chemical stability in simulated intestinal bile fluid after 4 hrs; format: physicochemical; conditions: read-out: Stability; method in brief: as §1
[31] = Chemical stability at pH 1 after 8 hrs; format: physicochemical; conditions: buffer, read-out: Stability; method in brief: as §2
[32] = Chemical stability at pH 6.6 after 16 hrs; format: physicochemical; conditions: buffer, read-out: Stability; method in brief: as §2
[33] = Chemical stability at pH 1 after 4 hrs; format: physicochemical; conditions: buffer, read-out: Stability; method in brief: as §2
[34] = Chemical stability in simulated intestinal bile fluid after 24 hrs; format: physicochemical; conditions: read-out: Stability; method in brief: as §1
Brain [35] = assay: Biodistribution in Sprague-Dawley rat brain assessed as formation of perzinfotel at 10 mg/kg, po after 0.167 hrs; format: ADME, organism-based; parameters: dose 10 mg/kg, route oral; conditions: in vivo; method in brief: as §4
[36] = Chemical stability at pH 7.4 after 16 hrs; format: physicochemical; conditions: buffer, read-out: Stability; method in brief: as §2
[37] = Chemical stability at pH 4.5 after 12 hrs; format: physicochemical; conditions: buffer, read-out: Stability; method in brief: as §2
Plasma [38] = assay: Biodistribution in Sprague-Dawley rat plasma assessed as formation of perzinfotel at 10 mg/kg, po after 0.5 hrs; format: ADME, organism-based; parameters: dose 10 mg/kg, route oral; conditions: in vivo; method in brief: as §4
[39] = Chemical stability at pH 7.4 after 24 hrs; format: physicochemical; conditions: buffer, read-out: Stability; method in brief: as §2
[40] = biological target: Glutamate NMDA receptor (Rattus norvegicus) (UniProt P35439+Q00959+Q00960+Q00961+Q62645+Q8VHN2+Q9R1M7); assay: Antagonist activity at rat brain NMDA receptor assessed as inhibition of glutamate-induced [3H]TCP binding at 300 uM
Method in brief: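 Functional NMDA antagonism was measured as inhibition of glutamate-stimulated [3H]-TCP binding to rat whole-brain membranes. The value is percent inhibition at a single concentration.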

[41] = Chemical stability at pH 6.6 after 24 hrs; format: physicochemical; conditions: buffer, read-out: Stability; method in brief: as §2
[42] = Chemical stability at pH 4.5 after 8 hrs; format: physicochemical; conditions: buffer, read-out: Stability; method in brief: as §2
[43] = Chemical stability at pH 7.4 after 12 hrs; format: physicochemical; conditions: buffer, read-out: Stability; method in brief: as §2
[44] = Half life in pH 8.5 buffer assessed as loss of 3-{2[8,9-Dioxo-2,6-diazabicyclo[5.2.0-[non-1(7)-en-2-yl}-3-oxido-7-oxo-7-phenyl-2,4,6-trioxa-3-phosphahept-1-yl Benzoate; format: physicochemical; method in brief: as §5
[45] = Half life in Sprague-Dawley rat plasma assessed as loss of 3-{2[8,9-Dioxo-2,6-diazabicyclo[5.2.0-[non-1(7)-en-2-yl}-3-oxido-7-oxo-7-phenyl-2,4,6-trioxa-3-phosphahept-1-yl Benzoate; format: ADME; method in brief: as §3
[46] = Chemical stability at pH 4.5 after 20 hrs; format: physicochemical; conditions: buffer, read-out: Stability; method in brief: as §2
[47] = Chemical stability at pH 7.4 after 8 hrs; format: physicochemical; conditions: buffer, read-out: Stability; method in brief: as §2

remaining at 8 h [1]: 99.3%
remaining at 4 h [2]: 100%
remaining at 20 h [3]: 98.3%
remaining at 8 h [4]: 99.3%
remaining at 12 h [5]: 98.9%
Stability (Plasma [6]): 90%
IC50 (Glutamate NMDA receptor): 4.2 µM
remaining at 4 h [7]: 91.6%
remaining at 12 h [8]: 98.6%
remaining at 8 h [9]: 95.7%
Drug uptake (Plasma [10]): 88%
remaining at 12 h [11]: 93.7%
remaining at 20 h [12]: 98.5%
remaining at 20 h [13]: 62.2%
remaining at 16 h [14]: 99.7%
half-life [15]: 3.57 h
remaining at 24 h [16]: 97.9%
remaining at 4 h [17]: 99.6%
remaining at 16 h [18]: 98.6%
remaining at 4 h [19]: 98.1%
Drug uptake (Brain [20]): 98%
remaining at 20 h [21]: 98%
Drug uptake (Blood [22]): 98%
Drug uptake (Blood [23]): 88%
remaining at 16 h [24]: 98.5%
remaining at 16 h [25]: 98.7%
remaining at 24 h [26]: 98%
remaining at 24 h [27]: 99.5%
remaining at 20 h [28]: 89.4%
remaining at 12 h [29]: 99%
remaining at 4 h [30]: 99.5%
remaining at 8 h [31]: 99.3%
remaining at 16 h [32]: 91.5%
remaining at 4 h [33]: 99.7%
remaining at 24 h [34]: 98.1%
Drug uptake (Brain [35]): 88%
remaining at 16 h [36]: 68.7%
remaining at 12 h [37]: 99.8%
Drug uptake (Plasma [38]): 98%
remaining at 24 h [39]: 56.7%
inhibition [40]: 8%
remaining at 24 h [41]: 87.4%
remaining at 8 h [42]: 100%
remaining at 12 h [43]: 75.6%
half-life [44]: 1.84 h
half-life [45]: < 4.2 min
remaining at 20 h [46]: 99.5%
remaining at 8 h [47]: 83.2%
Structure (SMILES): O=C(OCOP(=O)(CCN1CCCNc2c1c(=O)c2=O)OCOC(=O)c1ccccc1)c1ccccc1
ED50 (Rattus norvegicus): 10 mg/kg
